Assay results: ChEMBL document CHEMBL1135893, “Synthesis and mode of action of hydrophobic derivatives of the glycopeptide antibiotic eremomycin and des-(N-methyl-D-leucyl)eremomycin against glycopeptide-sensitive and -resistant bacteria” (J Med Chem, 2002)

What was measured:
[1] = test system: Enterococcus faecium; assay: Antibacterial activity evaluated as minimum inhibitory concentration against 569 Enterococcus faecium (GRE); format: functional
Summary of the method: (§1)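 Broth microdilution in Mueller Hinton broth per NCCLS procedure; repeat results usually identical, always within 2-fold. GISA strains 3797 (HIP-5836 New Jersey) and 3798 (HIP-5827 Michigan); 533 S. epidermidis and 602 S. haemolyticus are clinical isolates; vancomycin-resistant enterococci have confirmed genotype.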

[2] = test system: Enterococcus faecalis; assay: Antibacterial activity evaluated as minimum inhibitory concentration against 559 Enterococcus faecalis (GSE); format: functional; design: unit not given beside the values; summary of the method: as §1
[3] = test system: Enterococcus faecalis; assay: Antibacterial activity evaluated as minimum inhibitory concentration against 560 Enterococcus faecalis (GRE); format: functional; summary of the method: as §1
[4] = test system: Enterococcus faecium; assay: Antibacterial activity evaluated as minimum inhibitory concentration against 568 Enterococcus faecium (GSE); format: functional; summary of the method: as §1
[5] = test system: Staphylococcus aureus; assay: Antibacterial activity evaluated as minimum inhibitory concentration against 3797 Staphylococcus aureus (GISA); format: functional; design: unit not given beside the values; summary of the method: as §1
[6] = test system: Staphylococcus aureus; assay: Antibacterial activity evaluated as minimum inhibitory concentration against 3798 Staphylococcus aureus (GISA); format: functional; design: unit not given beside the values; summary of the method: as §1
[7] = test system: Staphylococcus epidermidis; assay: Antibacterial activity evaluated as minimum inhibitory concentration against 533 Staphylococcus epidermidis; format: functional; summary of the method: as §1
[8] = test system: Nucleic Acid; assay: Inhibition of the peptidoglycan synthesis in the absence of dipeptide bonding using UDP-MurNAc-pentapeptide; format: nucleic-acid assay
Summary of the method: (§2)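 Peptidoglycan synthesis run on filter plates with E. coli OV58 (pTA9) membranes, UDP-MurNAc-pentapeptide or UDP-MurNAc-tetrapeptide plus UDP-N-acetyl-[14C]-D-glucosamine as substrates; radiolabel incorporation into peptidoglycan measured. IC50 from at least six drug concentrations in duplicate, fitted by four-parameter logistic nonlinear regression.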

[9] = test system: Nucleic Acid; assay: Inhibition of the peptidoglycan synthesis in the absence of dipeptide bonding using UDP-MurNAc-tetrapeptide; format: nucleic-acid assay; summary of the method: as §2
[10] = test system: Nucleic Acid; assay: Ratio UDP-MurNAc-tetrapeptide to UDP-MurNAc-Pentapeptide; format: nucleic-acid assay
[11] = test system: Staphylococcus haemolyticus; assay: Antibacterial activity evaluated as minimum inhibitory concentration against 602 Staphylococcus haemolyticus; design: unit not given beside the values

C[C@H]1O[C@@H](O[C@@H]2[C@H](Oc3c4cc5cc3Oc3ccc(cc3Cl)[C@@H](O)[C@@H](N)C(=O)N[C@@H](CC(N)=O)C(=O)N[C@H]5C(=O)N[C@H]3C(=O)N[C@H](C(=O)N[C@H](C(=O)O)c5cc(O)cc(O)c5-c5cc3ccc5O)[C@H](O[C@H]3C[C@@](C)(N)[C@@H](O)[C@@H](C)O3)c3cccc(c3)O4)O[C@@H](CO)[C@H](O)[C@H]2O)C[C@@](C)(NCc2ccc(-c3ccc(Cl)cc3)cc2)[C@H]1O showed an MIC [1] of 8, an MIC [2] of 4 and an MIC [3] of 8. The MIC [4] was 4, the MIC [5] was 8 and the MIC [6] was 8. It also gave an MIC [7] of 4, an IC50 [8] of 7.7 µM and an IC50 [9] of 9.2 µM. It also gave a Ratio [10] of 1.2 and an MIC [11] of 4.
